ChEMBL document CHEMBL4665734, “Optimization of globomycin analogs as novel gram-negative antibiotics” (Bioorg Med Chem Lett, 2020)
≈ marks a conversion by molar mass, not a printed value. Starred links: 1 amine or outer side, 2 acyl side, 3 side chain; linkers in the order of their positions; H or OH if unused. Non-standard residues stand in square brackets, D forms with d. Residues, ends and D or L forms follow the SMILES beside them. *: point of attachment. X6 = C[C@H](CO[C@H](CC1C[C@H]2CC[C@@H](C1)C2)[C@@H](C)C(=O)[*:2])N[*:1]; dAlaψ(CH2NBu)Nle = CCCC[C@@H](C(=O)[*:2])N(CCCC)C[C@@H](C)N[*:1]; X3 = C[C@H](CO[C@H](CC1CC2(CCC2)C1)[C@@H](C)C(=O)[*:2])N[*:1]; X10 = CCCCCC[C@@H](OC[C@@H](CC)N[*:1])[C@@H](C)C(=O)[*:2]; X8 = CCCCCC[C@@H](O[C@@H](C)CN[*:1])[C@@H](C)C(=O)[*:2]; X7 = CCCCCC[C@@H](O[C@H](C)CN[*:1])[C@@H](C)C(=O)[*:2]; Cyclobutyl(trans-3-NH2) = N[C@H]1C[C@H](*)C1; X4 = CCCCCCN(CCN[*:1])[C@@H](C)C(=O)[*:2]; Gly(cHept) = N[C@H](C(=O)O)C1CCCCCC1; aThr = C[C@H](O)[C@H](N)C(=O)O; NMeL = CN[C@@H](CC(C)C)C(=O)O; Chg = N[C@H](C(=O)O)C1CCCCC1; NMeNva = CCC[C@H](NC)C(=O)O; Dap = NC[C@H](N)C(=O)O; X5 = NCCCNCCC*

Columns and labels:
[1] = Stability of the compound in human plasma assessed as parent compound remaining after 24 hrs; type: ADME, cell-free; conditions: read-out: Stabilty
How it was run: (§1)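 Test compound incubated for 24 hour in human, rat or mouse plasma. Stability is reported as the percentage of parent compound remaining.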

[2] = Stability of the compound in mouse plasma assessed as parent compound remaining after 24 hrs; type: ADME, cell-free; conditions: read-out: Stabilty; how it was run: as §1
Escherichia coli = test: Inhibition of LspA in Escherichia coli CFT073imp4213 harboring outer membrane-permeable mutant assessed as inhibition of bacterial growth
How it was run: (§2)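 Read-out is the minimum inhibitory concentration, reported in µM.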

Escherichia coli CFT073 = test: Inhibition of LspA in wild type Escherichia coli CFT073 assessed as inhibition of bacterial growth; how it was run: as §2
[3] = Growth inhibition of Staphylococcus aureus USA300
[4] = Lipophilicity, logD of the compound at pH 7.4; conditions: buffer, pH 7.4, logD
[5] = Stability of the compound in rat plasma assessed as parent compound remaining after 24 hrs; type: ADME, cell-free; conditions: read-out: Stabilty; how it was run: as §1
[6] = Protein binding in rat plasma; type: ADME, cell-free; conditions: read-out: PPB (converted)
[7] = Protein binding in mouse plasma; type: ADME, cell-free; conditions: read-out: PPB (converted)
[8] = Clearance in rat liver microsomes; type: ADME, Microsome
How it was run: (§3)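 Intrinsic clearance in rat or mouse liver microsomes, expressed in mL/min/kg.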

[9] = Clearance in mouse liver microsomes; type: ADME, Microsome; how it was run: as §3
[10] = Clearance in iv dosed rat; type: ADME, organism-based; conditions: in vivo
[11] = Half life in iv dosed rat; type: ADME, organism-based; conditions: in vivo
Klebsiella pneumoniae = test: Inhibition of LspA in Klebsiella pneumoniae assessed as inhibition of bacterial growth
Pseudomonas aeruginosa = test: Inhibition of LspA in Pseudomonas aeruginosa assessed as inhibition of bacterial growth
Acinetobacter baumannii = test: Inhibition of LspA in Acinetobacter baumannii assessed as inhibition of bacterial growth
Jurkat = test: Cytotoxicity against human Jurkat cells; type: cell-based
How it was run: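 Jurkat cell growth assay. Result reported as antiproliferative EC50.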

[12] = Clearance in iv dosed mouse; type: ADME, organism-based; conditions: in vivo
[13] = Half life in iv dosed mouse; type: ADME, organism-based; conditions: in vivo
Enterobacter cloacae = test: Inhibition of LspA in Enterobacter cloacae assessed as inhibition of bacterial growth

SMILES | remaining at 24 h [1] [%] | remaining at 24 h [2] [%] | MIC (Escherichia coli) [nM] | MIC (Escherichia coli CFT073) [µM] | MIC [3] [µM] | logD [4] | remaining at 24 h [5] [%] | fraction unbound [6] | fraction unbound [7] | CLhep predicted [8] [mL/min/kg] | CLhep predicted [9] [mL/min/kg] | clearance [10] [mL/min/kg] | half-life [11] [min] | MIC (Klebsiella pneumoniae) [µM] | MIC (Pseudomonas aeruginosa) [µM] | MIC (Acinetobacter baumannii) [µM] | EC50 (Jurkat) [µM] | clearance [12] [mL/min/kg] | half-life [13] [min] | MIC (Enterobacter cloacae) [µM]
CCCCCC[C@H]1C(=O)N(C)[C@@H](CC(C)C)C(=O)N[C@@H](C2CCCCC2)C(=O)N[C@@H](CN)C(=O)N[C@@H]([C@H](C)O)C(=O)NCCN1C | 92 | 81 | 390 (≈ 0.254 µg/mL) | 12 (≈ 7.82 µg/mL) | 100 (≈ 65.2 µg/mL) |  |  |  |  |  |  |  |  |  |  |  |  |  |  | 
CCCCCCN1CCNC(=O)[C@H](CO[C@H]2C[C@H](N)C2)NC(=O)[C@H](CN)NC(=O)[C@H](C2CCCCC2)NC(=O)[C@H](CC(C)C)N(C)C(=O)[C@@H]1C (cyclo([Chg][Dap]S(Cyclobutyl(trans-3-NH2))[X4][NMeL])) | 110 | 95 |  | 6.3 (≈ 4.45 µg/mL) | 100 (≈ 70.7 µg/mL) | 1 | 60 | 0.043 | 0.03 | 26 | 34 | 8.7 | 96 | 100 (≈ 70.7 µg/mL) | > 100 | > 100 | > 100 |  |  | 
CCCC[C@H]1C(=O)N(C)[C@@H](CCC)C(=O)N[C@@H](C2CCCCC2)C(=O)N[C@@H](CN)C(=O)N[C@@H](CO[C@H]2C[C@H](N)C2)C(=O)N[C@H](C)CN1CCCC (cyclo([Chg][Dap]S(Cyclobutyl(trans-3-NH2))[dAlaψ(CH2NBu)Nle][NMeNva])) | 105 | 55 |  | 6.3 (≈ 4.54 µg/mL) | 50 (≈ 36.1 µg/mL) | 1.5 | 58 | 0.047 | 0.026 | < 6.1 | 32 | 24 | 408 | 25 (≈ 18 µg/mL) | 100 (≈ 72.1 µg/mL) | 25 (≈ 18 µg/mL) |  |  |  | 
CCCCCCN1CCNC(=O)[C@H]([C@H](C)O)NC(=O)[C@H](CN)NC(=O)[C@H](C2CCCCC2)NC(=O)[C@H](CC(C)C)N(C)C(=O)[C@@H]1C (cyclo([Chg][Dap][aThr][X4][NMeL])) | 95 | 112 | 500 (≈ 0.326 µg/mL) | 25 (≈ 16.3 µg/mL) | > 100 |  |  |  |  |  |  |  |  |  |  |  |  |  |  | 
CCCCCC[C@H]1O[C@H](C)CNC(=O)[C@H]([C@H](C)O)NC(=O)[C@H](CN)NC(=O)[C@H](C2CCCCC2)NC(=O)[C@H](CC(C)C)N(C)C(=O)[C@@H]1C (cyclo([Chg][Dap][aThr][X7][NMeL])) | 100 | 92 | 400 (≈ 0.272 µg/mL) | 35 (≈ 23.8 µg/mL) | 100 (≈ 68.1 µg/mL) |  |  |  |  |  |  |  |  |  |  |  |  |  |  | 
CCCCCC[C@H]1O[C@@H](C)CNC(=O)[C@H]([C@H](C)O)NC(=O)[C@H](CN)NC(=O)[C@H](C2CCCCC2)NC(=O)[C@H](CC(C)C)N(C)C(=O)[C@@H]1C (cyclo([Chg][Dap][aThr][X8][NMeL])) | 91 | 101 | 100 (≈ 0.0681 µg/mL) | 12 (≈ 8.17 µg/mL) | 100 (≈ 68.1 µg/mL) |  |  |  |  |  |  |  |  |  |  |  |  |  |  | 
CCCCCC[C@H]1OC[C@@H](CC)NC(=O)[C@H]([C@H](C)O)NC(=O)[C@H](CN)NC(=O)[C@H](C2CCCCC2)NC(=O)[C@H](CC(C)C)N(C)C(=O)[C@@H]1C (cyclo([Chg][Dap][aThr][X10][NMeL])) | 101 | 87 | 24 (≈ 0.0167 µg/mL) | 2.2 (≈ 1.53 µg/mL) | 50 (≈ 34.7 µg/mL) |  |  |  |  |  |  |  |  |  |  |  |  |  |  | 
CCCC[C@H]1C(=O)N(C)[C@@H](CC(C)C)C(=O)N[C@@H](C2CCCCC2)C(=O)N[C@@H](CN)C(=O)N[C@@H]([C@H](C)O)C(=O)N[C@H](C)CN1CCCC (cyclo([Chg][Dap][aThr][dAlaψ(CH2NBu)Nle][NMeL])) | 97 | 89 | 17 (≈ 0.0116 µg/mL) | 1.6 (≈ 1.09 µg/mL) | 71 (≈ 48.3 µg/mL) | 3.4 | 102 | 0.005 | 0.004 | 27 | 77 | 53 | 156 |  |  |  |  |  |  | 
CCC[C@H]1C(=O)N[C@@H](C2CCCCCC2)C(=O)N[C@@H](CN)C(=O)N[C@@H](CO[C@H]2C[C@H](N)C2)C(=O)N[C@H](C)CO[C@H](CC2CC3(CCC3)C2)[C@@H](C)C(=O)N1C (cyclo([Dap]S(Cyclobutyl(trans-3-NH2))[X3][NMeNva][Gly(cHept)])) | 103 | 84 |  | 2.2 (≈ 1.67 µg/mL) | 25 (≈ 19 µg/mL) | 2.2 | 90 | 0.022 | 0.007 | 28 | 48 | 40 | 192 | 8.8 (≈ 6.69 µg/mL) | 71 (≈ 54 µg/mL) | 18 (≈ 13.7 µg/mL) |  | 11 | 240 | 6.3 (≈ 4.79 µg/mL)
CCC[C@H]1C(=O)N[C@@H](C2CCCCCC2)C(=O)N[C@@H](CN)C(=O)N[C@@H](COCCCNCCCN)C(=O)N[C@H](C)CO[C@H](CC2CC3(CCC3)C2)[C@@H](C)C(=O)N1C (cyclo([Dap]S(X5)[X3][NMeNva][Gly(cHept)])) | 103 | 106 |  | 1.6 (≈ 1.29 µg/mL) | 18 (≈ 14.5 µg/mL) | 0.7 | 118 | 0.025 | 0.001 |  | 53 |  |  | 3.1 (≈ 2.5 µg/mL) | 50 (≈ 40.3 µg/mL) | 50 (≈ 40.3 µg/mL) | > 50 | 12 | 276 | 3.1 (≈ 2.5 µg/mL)
CCC[C@H]1C(=O)N[C@@H](C2CCCCCC2)C(=O)N[C@@H](CN)C(=O)N[C@@H](COCCCNCCCN)C(=O)N[C@H](C)CO[C@H](CC2C[C@H]3CC[C@@H](C2)C3)[C@@H](C)C(=O)N1C (stereo not given in full) (cyclo([Dap]S(X5)[X6][NMeNva][Gly(cHept)])) |  |  |  | 0.78 (≈ 0.639 µg/mL) | 12 (≈ 9.83 µg/mL) | 0.2 |  | 0.026 | 0.004 |  |  |  |  | 1.6 (≈ 1.31 µg/mL) | 12 (≈ 9.83 µg/mL) | 25 (≈ 20.5 µg/mL) | > 100 | 68 | 150 | 1.6 (≈ 1.31 µg/mL)
